# Tests used:
# [1] = biological target: T1, Dual specificity mitogen-activated protein kinase kinase 7 (Homo sapiens) (UniProt O14733); test: Binding affinity to N-terminal 6XHis-tagged recombinant MKK7 (117 to 423 residues) (unknown origin) assessed as protein labelling at 2 uM measured for 10 mins by LC/MS analysis relative to control
# T1 sequence (whole entry): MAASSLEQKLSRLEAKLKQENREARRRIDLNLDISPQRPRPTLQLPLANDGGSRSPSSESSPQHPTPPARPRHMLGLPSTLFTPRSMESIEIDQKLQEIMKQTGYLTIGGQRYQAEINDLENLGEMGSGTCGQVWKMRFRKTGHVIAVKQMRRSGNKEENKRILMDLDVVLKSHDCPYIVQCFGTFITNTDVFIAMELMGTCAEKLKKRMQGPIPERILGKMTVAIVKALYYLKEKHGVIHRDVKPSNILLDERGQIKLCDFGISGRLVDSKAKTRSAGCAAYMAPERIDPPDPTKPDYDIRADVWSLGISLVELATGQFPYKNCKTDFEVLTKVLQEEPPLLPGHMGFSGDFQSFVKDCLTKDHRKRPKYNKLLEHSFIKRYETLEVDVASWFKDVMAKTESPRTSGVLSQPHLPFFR
# [2] = biological target: T1, Dual specificity mitogen-activated protein kinase kinase 7 (Homo sapiens); test: Inhibition of N-terminal 6XHis-tagged recombinant MKK7 (117 to 423 residues) in human U2OS cells assessed as reduction in JNK phosphorylation level at 13.8 uM incubated for 2 hrs by ICW detection method relative to control; format: cell-based
# Method in brief: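 U2OS cells plated on fibronectin-coated 384-well plates, 24 h. Crude CuAAC reaction mixtures diluted in PBS and given to cells at 13.89 μM final for 2 h. 0.2 M sorbitol added 40 min before fixation. Cells fixed, permeabilized and immunostained for phospho-JNK T183/Y185. The 800 nm signal was normalized to CellTag700 and compared with control wells.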
# [3] = biological target: T2, Dual specificity mitogen-activated protein kinase kinase 7 (Homo sapiens, UniProt O14733); test: Inhibition of N-terminal 6XHis-tagged recombinant MKK7 (117 to 423 residues) in human U2OS assessed as reduction in c-Jun phosphorylation level incubated for 80 mins by Western blot analysis; format: cell-based
# T2 sequence (O14733 whole entry): T1 sequence (whole entry)
# Method in brief: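 U2OS cells in six-well plates, media changed, then exposed to compound in 0.1% DMSO for 80 min. Sorbitol added to 0.2 M for 40 min. Lysates (35 μg protein) run on western blot against p-c-Jun (Ser63), with GAPDH as loading control. Bands quantified and EC50 taken from a sigmoidal dose–response fit with top fixed at 1 and bottom at 0.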
# [4] = Apparent permeability across apical to basolateral side in human Caco2 cells; settings: Caco-2
# [5] = Stability of the compound in human plasma assessed as parent compound remaining; format: ADME, cell-free
# [6] = Kinetic solubility of compound
# [7] = Metabolic stability in human liver microsomes assessed as intrinsic clearance measured after 60 mins
Activity [1] [%],inhibition [2] [%],SMILES,other results
> 70,,C=CC(=O)Nc1cc(C(=O)NCc2cn([C@@H]3CCCC[C@H]3OC)nn2)cc(-c2n[nH]c3ccccc23)c1 (racemic),
> 70,,C=CC(=O)Nc1cc(C(=O)NCc2cn(C3CCC3)nn2)cc(-c2n[nH]c3ccccc23)c1,
> 70,65,C=CC(=O)N1CCC[C@@H](n2nc(-c3cn(-c4ccc(OC)cc4)nn3)c3c(N)ncnc32)C1,
> 70,65,C=CC(=O)N1CCC[C@@H](n2nc(-c3cn(-c4ccc(C(=O)OC)cc4)nn3)c3c(N)ncnc32)C1,
> 70,65,C=CC(=O)N1CCC[C@@H](n2nc(-c3cn(CC(F)(F)c4ccc(Cl)cc4)nn3)c3c(N)ncnc32)C1,
> 70,65,C=CC(=O)N1CCC[C@@H](n2nc(-c3cn(-c4cc(Br)ccc4O)nn3)c3c(N)ncnc32)C1,EC50 [3]: > 900 nM
> 70,65,C=CC(=O)N1CCC[C@@H](n2nc(-c3cn(-c4ccc(Br)cc4)nn3)c3c(N)ncnc32)C1,
> 70,65,C=CC(=O)N1CCC[C@@H](n2nc(-c3cn(C[C@H](O)c4ccc(Br)cc4)nn3)c3c(N)ncnc32)C1,
> 70,65,C=CC(=O)N1CCC[C@@H](n2nc(-c3cn(-c4ccc(CO)c(F)c4)nn3)c3c(N)ncnc32)C1,
> 70,65,C=CC(=O)N1CCC[C@@H](n2nc(-c3cn(-c4ccc(Cl)cc4O)nn3)c3c(N)ncnc32)C1,
> 70,65,C=CC(=O)N1CCC[C@@H](n2nc(-c3cn(CCc4ccccc4)nn3)c3c(N)ncnc32)C1,
> 70,65,C#Cc1nn([C@@H]2CCCN(C(=O)C=C)C2)c2ncnc(N)c12,
,65,C=CC(=O)N1CCC[C@@H](n2nc(-c3cn(-c4ccc(C(C)=O)cc4)nn3)c3c(N)ncnc32)C1,Papp A→B [4]: 20 ×10⁻⁶ cm/s; Stability [5]: 70%; solubility kinetic [6]: 8 µM; microsomal CLint at 1 h [7]: 154 µL/min/mg
> 70,,C=CC(=O)Nc1cc(C(=O)NCc2cn(-c3ccccc3C)nn2)cc(-c2n[nH]c3ccccc23)c1,EC50 [3]: < 3000 nM
2,,C#CCNC(=O)c1cc(NC(=O)C=C)cc(-c2n[nH]c3ccccc23)c1,
> 70,,C=CC(=O)Nc1cc(C(=O)NCc2cn(-c3ccc(F)c(Cl)c3)nn2)cc(-c2n[nH]c3ccccc23)c1,
,65,C=CC(=O)N1CCC[C@@H](n2nc(-c3cn(CC(F)(F)c4ccccc4)nn3)c3c(N)ncnc32)C1,
